One block for each compound: values may come before it.
Experiments:
[1] = tested on: HT-29; test: Antiproliferative activity against human HT-29 cells assessed as cell growth inhibition after 72 hrs by MTT assay; assay type: functional, cell-based; details: HT-29, 72 h
Outline: (§1)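 Log-phase cells were seeded at 5 × 10³ per well and attached 24 h. HT-29 and GES-1 were grown in DMEM-based medium, A549/HepG2/HGC-27 in RPMI-1640, HUVEC in ECM with ECGS; all media had 10% FBS. Cells were exposed to graded compound concentrations for 72 h at 37 °C. MTT (5 mg/mL stock) was added for 4 h, formazan dissolved in DMSO, and A490 read. IC50 was obtained by nonlinear sigmoidal regression; mean ± S.E. of three experiments.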

[2] = tested on: A549; test: Antiproliferative activity against human A549 cells assessed as cell growth inhibition after 72 hrs by MTT assay; assay type: functional, cell-based; details: A549, 72 h; outline: as §1
[3] = tested on: HepG2; test: Antiproliferative activity against human HepG2 cells assessed as cell growth inhibition after 72 hrs by MTT assay; assay type: functional, cell-based; details: HepG2, 72 h; outline: as §1
[4] = tested on: HGC-27; test: Antiproliferative activity against human HGC-27 cells assessed as cell growth inhibition after 72 hrs by MTT assay; assay type: functional, cell-based; details: HGC-27, 72 h; outline: as §1
[5] = tested on: GES1; test: Cytotoxicity against human GES-1 cells assessed as inhibition of cell growth incubated for 72 hrs by MTT assay; assay type: cell-based; details: GES1, 72 h; outline: as §1
[6] = target: Vascular endothelial growth factor receptor 2 (Homo sapiens, UniProt P35968); test: Inhibition of VEGFR2 (unknown origin) incubated for 10 mins followed by kinase substrate addition and measured after 30 mins by caliper mobility shift assay
Sequence of Vascular endothelial growth factor receptor 2 (P35968 whole entry): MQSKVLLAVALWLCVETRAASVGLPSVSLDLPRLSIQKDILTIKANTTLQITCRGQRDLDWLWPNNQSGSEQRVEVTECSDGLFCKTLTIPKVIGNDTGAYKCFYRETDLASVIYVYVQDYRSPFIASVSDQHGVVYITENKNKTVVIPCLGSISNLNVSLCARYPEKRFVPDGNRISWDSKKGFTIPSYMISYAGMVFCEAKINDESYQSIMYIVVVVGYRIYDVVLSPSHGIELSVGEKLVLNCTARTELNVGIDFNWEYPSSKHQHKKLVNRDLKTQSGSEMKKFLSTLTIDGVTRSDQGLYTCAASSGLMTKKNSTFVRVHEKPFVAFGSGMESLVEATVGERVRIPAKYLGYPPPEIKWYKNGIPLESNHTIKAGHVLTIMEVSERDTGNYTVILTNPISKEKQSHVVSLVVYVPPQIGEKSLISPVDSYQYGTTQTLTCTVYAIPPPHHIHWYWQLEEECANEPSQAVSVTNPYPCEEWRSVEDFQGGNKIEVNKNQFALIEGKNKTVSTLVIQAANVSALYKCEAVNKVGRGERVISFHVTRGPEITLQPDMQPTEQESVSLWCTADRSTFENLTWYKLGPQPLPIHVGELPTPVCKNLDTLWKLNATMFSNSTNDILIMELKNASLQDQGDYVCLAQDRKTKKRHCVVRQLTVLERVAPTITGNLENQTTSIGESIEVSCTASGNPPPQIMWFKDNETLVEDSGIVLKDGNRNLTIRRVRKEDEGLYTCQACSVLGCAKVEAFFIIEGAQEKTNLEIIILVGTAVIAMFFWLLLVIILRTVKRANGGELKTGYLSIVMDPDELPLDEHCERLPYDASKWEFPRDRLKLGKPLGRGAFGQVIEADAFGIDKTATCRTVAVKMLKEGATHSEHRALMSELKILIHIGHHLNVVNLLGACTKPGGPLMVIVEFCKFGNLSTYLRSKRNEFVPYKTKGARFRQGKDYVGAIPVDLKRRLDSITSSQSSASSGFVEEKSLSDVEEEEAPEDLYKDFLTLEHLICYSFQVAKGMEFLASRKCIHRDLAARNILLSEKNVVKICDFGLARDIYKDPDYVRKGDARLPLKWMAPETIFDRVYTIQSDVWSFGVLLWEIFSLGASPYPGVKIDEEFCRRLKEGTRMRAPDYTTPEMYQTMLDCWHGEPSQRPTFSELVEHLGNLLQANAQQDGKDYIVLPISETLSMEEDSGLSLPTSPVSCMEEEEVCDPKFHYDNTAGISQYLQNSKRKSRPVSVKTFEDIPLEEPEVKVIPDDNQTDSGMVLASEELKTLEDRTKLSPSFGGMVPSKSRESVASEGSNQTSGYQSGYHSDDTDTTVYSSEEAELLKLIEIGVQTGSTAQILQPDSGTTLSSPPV

[7] = tested on: HUVEC; test: Cytotoxicity against human HUVEC cells assessed as inhibition of cell growth incubated for 72 hrs by MTT assay; assay type: cell-based; outline: as §1

Compound: Cc1ccc(NC(=O)Cn2cc(-c3ccc4c(NCC5CC5)n[nH]c4c3)cn2)cc1C(F)(F)F
IC50 [1]: 11 µM
IC50 [2]: 9.88 µM
IC50 [3]: 22.3 µM
IC50 [4]: 1.22 µM
IC50 [5]: 12 µM
IC50 [6]: 0.06 µM
IC50 [7]: 17.9 µM

Compound: Cn1cc2ccc(Nc3n[nH]c4cc(-c5cnn(CC(=O)Nc6ccc(Cl)c(C(F)(F)F)c6)c5)ccc34)cc2n1
IC50 [1]: 6.11 µM
IC50 [2]: 4.72 µM
IC50 [3]: 4.32 µM
IC50 [4]: 5.03 µM
IC50 [5]: 10 µM
IC50 [6]: 0.249 µM
IC50 [7]: 6.4 µM

Compound: Cn1cc(Nc2n[nH]c3cc(-c4cnn(CC(=O)Nc5ccc(Cl)c(C(F)(F)F)c5)c4)ccc23)cn1
IC50 [1]: 9.17 µM
IC50 [2]: 12.1 µM
IC50 [3]: 10.4 µM
IC50 [4]: 12.5 µM
IC50 [5]: 13.3 µM
IC50 [6]: 0.22 µM
IC50 [7]: 4.03 µM

Compound: Nc1n[nH]c2cc(-c3cnn(CC(=O)Nc4ccc(Cl)c(C(F)(F)F)c4)c3)ccc12
IC50 [1]: 3.57 µM
IC50 [2]: 12.5 µM
IC50 [3]: 7.71 µM
IC50 [4]: 7.68 µM
IC50 [5]: 12 µM
IC50 [6]: 0.012 µM
IC50 [7]: 6.84 µM

Compound: CNS(=O)(=O)c1cc(Nc2n[nH]c3cc(-c4cnn(CC(=O)Nc5ccc(Cl)c(C(F)(F)F)c5)c4)ccc23)ccc1C
IC50 [1]: 3.27 µM
IC50 [2]: 1.37 µM
IC50 [3]: 3.83 µM
IC50 [4]: 0.39 µM
IC50 [5]: 3.37 µM
IC50 [6]: 0.407 µM
IC50 [7]: 1.45 µM

Compound: Cc1ccc(NC(=O)Cc2ccc(-c3ccc4c(NC(=O)C5CC5)n[nH]c4c3)cc2)cc1C(F)(F)F
IC50 [1]: 44.7 µM
IC50 [2]: 45.1 µM
IC50 [3]: > 50 µM
IC50 [4]: 33.7 µM
IC50 [5]: > 100 µM
IC50 [7]: > 100 µM

Compound: Nc1n[nH]c2cc(-c3cnn(CC(=O)Nc4cc(C(F)(F)F)ccc4F)c3)ccc12
IC50 [1]: 7.83 µM
IC50 [2]: 20.5 µM
IC50 [3]: 13.3 µM
IC50 [4]: 15.5 µM
IC50 [5]: 7.64 µM
IC50 [6]: 0.022 µM
IC50 [7]: 23.9 µM

Compound: Cc1ccc(NC(=O)Cn2cc(-c3ccc4c(N)n[nH]c4c3)cn2)cc1C(F)(F)F
IC50 [1]: 1.54 µM
IC50 [2]: 7.09 µM
IC50 [3]: 4.18 µM
IC50 [4]: 4.98 µM
IC50 [5]: 6.96 µM
IC50 [6]: 0.0027 µM
IC50 [7]: 5.24 µM

Compound: Cc1ccc(NC(=O)Cc2cccc(-c3ccc4c(NC(=O)C5CC5)n[nH]c4c3)c2)cc1C(F)(F)F
IC50 [1]: > 50 µM
IC50 [2]: 20.9 µM
IC50 [3]: 25.5 µM
IC50 [4]: 15.6 µM
IC50 [5]: 48.5 µM
IC50 [7]: > 50 µM

Compound: O=C(Cn1cc(-c2ccc3c(Nc4cccnc4)n[nH]c3c2)cn1)Nc1ccc(Cl)c(C(F)(F)F)c1
IC50 [1]: 5.21 µM
IC50 [2]: 7.96 µM
IC50 [3]: 5.63 µM
IC50 [4]: 3.65 µM
IC50 [5]: 12.8 µM
IC50 [6]: 0.892 µM
IC50 [7]: 8.04 µM

Compound: CCNc1n[nH]c2cc(-c3cnn(CC(=O)Nc4ccc(C)c(C(F)(F)F)c4)c3)ccc12
IC50 [1]: 8.32 µM
IC50 [2]: 8.48 µM
IC50 [3]: 15.1 µM
IC50 [4]: 1.19 µM
IC50 [5]: 1.9 µM
IC50 [6]: 0.038 µM
IC50 [7]: > 50 µM

Compound: Cc1ccc(NC(=O)Cn2cc(-c3ccc4c(NC(=O)c5cnn(C)c5)n[nH]c4c3)cn2)cc1C(F)(F)F
IC50 [1]: 4.92 µM
IC50 [2]: 3.86 µM
IC50 [3]: 2.61 µM
IC50 [4]: 0.021 µM
IC50 [5]: 1.67 µM
IC50 [6]: 0.00073 µM
IC50 [7]: 4.41 µM

Compound: Nc1n[nH]c2cc(-c3cnn(CC(=O)Nc4cccc(C(F)(F)F)c4)c3)ccc12
IC50 [1]: 3.97 µM
IC50 [2]: 19.5 µM
IC50 [3]: 11.5 µM
IC50 [4]: 10.2 µM
IC50 [5]: 22.3 µM
IC50 [6]: 0.0074 µM
IC50 [7]: 7.25 µM

Compound: Cc1ccc(NC(=O)Cn2cc(-c3ccc4c(NC(=O)C(C)C)n[nH]c4c3)cn2)cc1C(F)(F)F
IC50 [1]: 0.48 µM
IC50 [2]: 2.48 µM
IC50 [3]: 13.7 µM
IC50 [4]: 0.39 µM
IC50 [5]: > 100 µM
IC50 [6]: 0.028 µM
IC50 [7]: 2.43 µM

Compound: CS(=O)(=O)Cc1cccc(Nc2n[nH]c3cc(-c4cnn(CC(=O)Nc5ccc(Cl)c(C(F)(F)F)c5)c4)ccc23)c1
IC50 [1]: 3.69 µM
IC50 [2]: 7.17 µM
IC50 [3]: 6.54 µM
IC50 [4]: 1.26 µM
IC50 [5]: 17.7 µM
IC50 [6]: 0.143 µM
IC50 [7]: 7.22 µM

Compound: Cc1ccc(NC(=O)Cn2cc(-c3ccc4c(NC(=O)c5cccnc5)n[nH]c4c3)cn2)cc1C(F)(F)F
IC50 [1]: 7.78 µM
IC50 [2]: 5.34 µM
IC50 [3]: 9.08 µM
IC50 [4]: 1.17 µM
IC50 [5]: 8.46 µM
IC50 [6]: 0.0023 µM
IC50 [7]: 1.75 µM

Compound: O=C(Cn1cc(-c2ccc3c(NC(=O)C4CC4)n[nH]c3c2)cn1)Nc1cc(C(F)(F)F)ccc1F
IC50 [1]: 5.06 µM
IC50 [2]: 8.82 µM
IC50 [3]: 5.61 µM
IC50 [4]: 3.73 µM
IC50 [5]: 25 µM
IC50 [6]: 0.012 µM
IC50 [7]: 5.26 µM

The next lines start with results.

IC50 [1]: 8.09 µM
IC50 [2]: 0.96 µM
IC50 [3]: 38.1 µM
IC50 [6]: 0.012 µM
Compound: Cc1ccc(NC(=O)Cc2ccc(-c3ccc4c(NC(=O)C5CC5)n[nH]c4c3)s2)cc1C(F)(F)F
IC50 [4]: 3.09 µM
IC50 [5]: 13.9 µM
IC50 [7]: 5.62 µM

IC50 [1]: 7.03 µM
IC50 [2]: 1.65 µM
IC50 [3]: 20.4 µM
IC50 [6]: 0.027 µM
Compound: Cc1ccc(NC(=O)Cn2cc(-c3ccc4c(NC(=O)C5CC5)n[nH]c4c3)c(C)n2)cc1C(F)(F)F
IC50 [4]: 0.65 µM
IC50 [5]: 3.09 µM
IC50 [7]: 4.92 µM

IC50 [1]: 14.7 µM
IC50 [2]: 1.81 µM
IC50 [3]: 27.4 µM
IC50 [6]: 0.307 µM
Compound: Cc1ccc(NC(=O)Cn2nc(C)c(-c3ccc4c(NC(=O)C5CC5)n[nH]c4c3)c2C)cc1C(F)(F)F
IC50 [4]: 2.79 µM
IC50 [5]: 11.9 µM
IC50 [7]: 6.62 µM

IC50 [1]: 1.01 µM
IC50 [2]: 2.16 µM
IC50 [3]: 2.51 µM
IC50 [6]: 0.0014 µM
Compound: Cc1ccc(NC(=O)Cn2cc(-c3ccc4c(NC(=O)C5CC5)n[nH]c4c3)cn2)cc1C(F)(F)F
IC50 [4]: 0.63 µM
IC50 [5]: 4.24 µM
IC50 [7]: 0.95 µM

IC50 [1]: > 50 µM
IC50 [2]: > 50 µM
IC50 [3]: > 50 µM
Compound: Cc1ccc(NC(=O)Cn2cc(-c3ccc4c(NC(=O)C5CC5)n[nH]c4c3)nn2)cc1C(F)(F)F
IC50 [4]: > 50 µM
IC50 [5]: > 100 µM
IC50 [7]: < 1 µM

IC50 [1]: 1.37 µM
IC50 [2]: 8.55 µM
IC50 [3]: 6.03 µM
IC50 [6]: 0.014 µM
Compound: O=C(Cn1cc(-c2ccc3c(NC(=O)C4CC4)n[nH]c3c2)cn1)Nc1ccc(Cl)c(C(F)(F)F)c1
IC50 [4]: 1.05 µM
IC50 [5]: 29.8 µM
IC50 [7]: 1.07 µM

IC50 [1]: 1.79 µM
IC50 [2]: 5.28 µM
IC50 [3]: 15.3 µM
IC50 [6]: 0.011 µM
Compound: Cc1ccc(NC(=O)Cn2cc(-c3ccc4c(NC(=O)C5CCN(C)CC5)n[nH]c4c3)cn2)cc1C(F)(F)F
IC50 [4]: 0.16 µM
IC50 [5]: 5.31 µM
IC50 [7]: 53.9 µM

IC50 [1]: 0.19 µM
IC50 [2]: 1.58 µM
IC50 [3]: 8.34 µM
IC50 [6]: 0.015 µM
Compound: Cc1ccc(NC(=O)Cn2cc(-c3ccc4c(NC(=O)C5CCCC5)n[nH]c4c3)cn2)cc1C(F)(F)F
IC50 [4]: 0.5 µM
IC50 [5]: 0.75 µM
IC50 [7]: 1.49 µM
